Reference: ChEMBL document CHEMBL3627671, “Novel derivatives of nitro-substituted salicylic acids: Synthesis, antimicrobial activity and cytotoxicity” (Bioorg Med Chem, 2015)
Values after ≈ are worked out from the molar mass of the structure shown.

Experiments:
[1] = tested on: Mycobacterium tuberculosis; assay: Antimycobacterial activity against Mycobacterium tuberculosis H37Rv 331/88 after 14 days; format: functional; settings: H37Rv 331/88, 336 h
[2] = tested on: Mycobacterium tuberculosis; assay: Antimycobacterial activity against Mycobacterium tuberculosis H37Rv 331/88 after 21 days; format: functional; settings: H37Rv 331/88, 504 h
[3] = tested on: Mycobacterium avium; assay: Antimycobacterial activity against Mycobacterium avium 330/80 after 14 days; format: functional; settings: 330/80, 336 h
[4] = tested on: Mycobacterium avium; assay: Antimycobacterial activity against Mycobacterium avium 330/80 after 21 days; format: functional; settings: 330/80, 504 h
[5] = tested on: Mycobacterium kansasii; assay: Antimycobacterial activity against Mycobacterium kansasii 235/80 after 7 days; format: functional; settings: 235/80, 168 h
Summary of the method: (§1)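 Šula's semisynthetic medium micromethod at 37 °C, read after 7, 14 and 21 days. The 1.0 McFarland suspension was diluted 10^-4. MIC determined. 6509/96 is a clinical isolate.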

[6] = tested on: Mycobacterium kansasii; assay: Antimycobacterial activity against Mycobacterium kansasii 235/80 after 14 days; format: functional; settings: 235/80, 336 h; summary of the method: as §1
[7] = tested on: Mycobacterium kansasii; assay: Antimycobacterial activity against Mycobacterium kansasii 235/80 after 21 days; format: functional; settings: 235/80, 504 h; summary of the method: as §1
[8] = tested on: Mycobacterium kansasii; assay: Antimycobacterial activity against Mycobacterium kansasii 6509/96 after 7 days; format: functional; settings: 6509/96, 168 h; summary of the method: as §1
[9] = tested on: Mycobacterium kansasii; assay: Antimycobacterial activity against Mycobacterium kansasii 6509/96 after 14 days; format: functional; settings: 6509/96, 336 h; summary of the method: as §1
[10] = tested on: Mycobacterium kansasii; assay: Antimycobacterial activity against Mycobacterium kansasii 6509/96 after 21 days; format: functional; settings: 6509/96, 504 h; summary of the method: as §1
[11] = tested on: Staphylococcus aureus; assay: Antibacterial activity against Staphylococcus aureus CCM 4516/08 after 24 hrs by microdilution broth method; format: functional; settings: CCM 4516/08, 24 h
[12] = tested on: Staphylococcus aureus; assay: Antibacterial activity against Staphylococcus aureus CCM 4516/08 after 48 hrs by microdilution broth method; format: functional; settings: CCM 4516/08, 48 h
[13] = tested on: Staphylococcus aureus; assay: Antibacterial activity against methicillin-resistant Staphylococcus aureus H 5996/08 after 24 hrs by microdilution broth method; format: functional; settings: H 5996/08, 24 h
[14] = tested on: Staphylococcus aureus; assay: Antibacterial activity against methicillin-resistant Staphylococcus aureus H 5996/08 after 48 hrs by microdilution broth method; format: functional; settings: H 5996/08, 48 h
[15] = tested on: Staphylococcus epidermidis; assay: Antibacterial activity against Staphylococcus epidermidis H 6966/08 after 24 hrs by microdilution broth method; format: functional; settings: H 6966/08, 24 h
Summary of the method: (§2)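 Mueller-Hinton broth microdilution (modified M07-A07), pH 7.4 (±0.2). Compounds dissolved in DMSO, tested at final 500 to 0.49 µmol/L. Inoculum in sterile water matched to 0.5 McFarland. Incubated in the dark, humid atmosphere, 35 °C, read at 24 and 48 h visually and at 540 nm. MIC taken as ≥95% growth reduction (IC95) versus control.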

[16] = tested on: Staphylococcus epidermidis; assay: Antibacterial activity against Staphylococcus epidermidis H 6966/08 after 48 hrs by microdilution broth method; format: functional; settings: H 6966/08, 48 h; summary of the method: as §2
[17] = tested on: Enterococcus sp.; assay: Antibacterial activity against Enterococcus sp. J 14365/08 after 24 hrs by microdilution broth method; format: functional; settings: J 14365/08, 24 h; summary of the method: as §2
[18] = tested on: Enterococcus sp.; assay: Antibacterial activity against Enterococcus sp. J 14365/08 after 48 hrs by microdilution broth method; format: functional; settings: J 14365/08, 48 h; summary of the method: as §2
[19] = tested on: Escherichia coli; assay: Antibacterial activity against Escherichia coli CCM4517 after 24 hrs by microdilution broth method; format: functional; settings: CCM4517, 24 h; summary of the method: as §2
[20] = tested on: Escherichia coli; assay: Antibacterial activity against Escherichia coli CCM4517 after 48 hrs by microdilution broth method; format: functional; settings: CCM4517, 48 h; summary of the method: as §2
[21] = tested on: Klebsiella pneumoniae; assay: Antibacterial activity against Klebsiella pneumoniae D 11750/08 after 24 hrs by microdilution broth method; format: functional; settings: D 11750/08, 24 h; summary of the method: as §2
[22] = tested on: Klebsiella pneumoniae; assay: Antibacterial activity against Klebsiella pneumoniae D 11750/08 after 48 hrs by microdilution broth method; format: functional; settings: D 11750/08, 48 h; summary of the method: as §2
[23] = tested on: Klebsiella pneumoniae; assay: Antibacterial activity against ESBL-positive Klebsiella pneumoniae J 14368/08 after 24 hrs by microdilution broth method; format: functional; settings: J 14368/08, 24 h; summary of the method: as §2
[24] = tested on: Klebsiella pneumoniae; assay: Antibacterial activity against ESBL-positive Klebsiella pneumoniae J 14368/08 after 48 hrs by microdilution broth method; format: functional; settings: J 14368/08, 48 h; summary of the method: as §2
[25] = tested on: Pseudomonas aeruginosa; assay: Antibacterial activity against Pseudomonas aeruginosa CCM 1961 after 24 hrs by microdilution broth method; format: functional; settings: CCM 1961, 24 h; summary of the method: as §2
[26] = tested on: Pseudomonas aeruginosa; assay: Antibacterial activity against Pseudomonas aeruginosa CCM 1961 after 48 hrs by microdilution broth method; format: functional; settings: CCM 1961, 48 h; summary of the method: as §2
[27] = tested on: Candida albicans; assay: Antifungal activity against Candida albicans ATCC 44859 after 24 hrs by microdilution broth method; format: functional; settings: ATCC 44859, 24 h
Summary of the method: (§3)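 CLSI M27-A3 broth microdilution in RPMI 1640 with glutamine, buffered to pH 7.0 with MOPS; DMSO diluent. Yeast inoculum 5 × 10^3 ± 0.2 CFU/mL. Moulds grown on Sabouraud agar 3–10 days before spore harvest, final inoculum 0.5-5 × 10^4 CFU/mL, checked in a Bürker chamber. Incubated dark, humid, 35 °C, read at 24 and 48 h visually and at 540 nm. MIC taken as ≥80% (yeasts) or ≥50% (filamentous) growth reduction versus control.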

[28] = tested on: Candida albicans; assay: Antifungal activity against Candida albicans ATCC 44859 after 48 hrs by microdilution broth method; format: functional; settings: ATCC 44859, 48 h; summary of the method: as §3
[29] = tested on: Candida tropicalis; assay: Antifungal activity against Candida tropicalis 156 after 24 hrs by microdilution broth method; format: functional; settings: Candida tropicalis, 156, 24 h; summary of the method: as §3
[30] = tested on: Candida tropicalis; assay: Antifungal activity against Candida tropicalis 156 after 48 hrs by microdilution broth method; format: functional; settings: Candida tropicalis, 156, 48 h; summary of the method: as §3
[31] = tested on: Pichia kudriavzevii; assay: Antifungal activity against Candida krusei E28 after 24 hrs by microdilution broth method; format: functional; settings: E28, 24 h; summary of the method: as §3
[32] = tested on: Pichia kudriavzevii; assay: Antifungal activity against Candida krusei E28 after 48 hrs by microdilution broth method; format: functional; settings: E28, 48 h; summary of the method: as §3
[33] = tested on: Nakaseomyces glabratus; assay: Antifungal activity against Candida glabrata 20/I after 24 hrs by microdilution broth method; format: functional; summary of the method: as §3
[34] = tested on: Nakaseomyces glabratus; assay: Antifungal activity against Candida glabrata 20/I after 48 hrs by microdilution broth method; format: functional; summary of the method: as §3
[35] = tested on: Trichosporon asahii; assay: Antifungal activity against Trichosporon asahii 1188 after 24 hrs by microdilution broth method; format: functional; settings: Trichosporon asahii, 1188, 24 h; summary of the method: as §3
[36] = tested on: Trichosporon asahii; assay: Antifungal activity against Trichosporon asahii 1188 after 48 hrs by microdilution broth method; format: functional; settings: Trichosporon asahii, 1188, 48 h; summary of the method: as §3
[37] = tested on: Aspergillus fumigatus; assay: Antifungal activity against Aspergillus fumigatus 231 after 24 hrs by microdilution broth method; format: functional; settings: Aspergillus fumigatus, 231, 24 h; summary of the method: as §3
[38] = tested on: Aspergillus fumigatus; assay: Antifungal activity against Aspergillus fumigatus 231 after 48 hrs by microdilution broth method; format: functional; settings: Aspergillus fumigatus, 231, 48 h; summary of the method: as §3
[39] = tested on: Lichtheimia corymbifera; assay: Antifungal activity against Absidia corymbifera 272 after 24 hrs by microdilution broth method; format: functional; settings: Lichtheimia corymbifera, 272, 24 h; summary of the method: as §3
[40] = tested on: Lichtheimia corymbifera; assay: Antifungal activity against Absidia corymbifera 272 after 48 hrs by microdilution broth method; format: functional; settings: Lichtheimia corymbifera, 272, 48 h; summary of the method: as §3
[41] = tested on: Trichophyton mentagrophytes; assay: Antifungal activity against Trichophyton mentagrophytes 445 after 24 hrs by microdilution broth method; format: functional; settings: Trichophyton mentagrophytes, 445, 24 h
[42] = tested on: Trichophyton mentagrophytes; assay: Antifungal activity against Trichophyton mentagrophytes 445 after 48 hrs by microdilution broth method; format: functional; settings: Trichophyton mentagrophytes, 445, 48 h
[43] = tested on: HepG2; assay: Cytotoxicity against human HepG2 cells after 24 hrs […]; format: cell-based; settings: HepG2, 24 h
[44] = Selectivity index, ratio of CI50 for human HepG2 cells to MIC100 for Mycobacterium tuberculosis H37Rv 331/88

`O=C(Nc1ccc(C(F)(F)F)cc1)c1cc([N+](=O)[O-])ccc1O` showed an MIC [1] of 8 µM (≈ 2.61 µg/mL), an MIC [2] of 8 µM (≈ 2.61 µg/mL) and an MIC [3] of 62.5 µM (≈ 20.4 µg/mL). It also gave an MIC [4] of 62.5 µM (≈ 20.4 µg/mL), an MIC [5] of 8 µM (≈ 2.61 µg/mL) and an MIC [6] of 16 µM (≈ 5.22 µg/mL). The MIC [7] was 32 µM (≈ 10.4 µg/mL), the MIC [8] was 16 µM (≈ 5.22 µg/mL) and the MIC [9] was 32 µM (≈ 10.4 µg/mL). The MIC [10] was 32 µM (≈ 10.4 µg/mL), the MIC [11] was 31.2 µM (≈ 10.2 µg/mL) and the MIC [12] was 31.2 µM (≈ 10.2 µg/mL). For the same compound, the MIC [13] was 31.2 µM (≈ 10.2 µg/mL), the MIC [14] was 31.2 µM (≈ 10.2 µg/mL) and the MIC [15] was 15.6 µM (≈ 5.1 µg/mL). For the same compound, the MIC [16] was 15.6 µM (≈ 5.1 µg/mL), the MIC [17] was > 500 µM and the MIC [18] was > 500 µM. The MIC [19] was > 500 µM, the MIC [20] was > 500 µM and the MIC [21] was > 500 µM. For the same compound, the MIC [22] was > 500 µM, the MIC [23] was > 500 µM and the MIC [24] was > 500 µM. The MIC [25] was > 500 µM, the MIC [26] was > 500 µM and the MIC [27] was > 500 µM. For the same compound, the MIC [28] was > 500 µM, the MIC [29] was > 500 µM and the MIC [30] was > 500 µM. For the same compound, the MIC [31] was > 500 µM, the MIC [32] was > 500 µM and the MIC [33] was > 500 µM. The MIC [34] was > 500 µM, the MIC [35] was 500 µM (≈ 163 µg/mL) and the MIC [36] was 500 µM (≈ 163 µg/mL). It also gave an MIC [37] of 500 µM (≈ 163 µg/mL), an MIC [38] of 500 µM (≈ 163 µg/mL) and an MIC [39] of 500 µM (≈ 163 µg/mL). The MIC [40] was 500 µM (≈ 163 µg/mL), the MIC [41] was 500 µM (≈ 163 µg/mL) and the MIC [42] was 500 µM (≈ 163 µg/mL). For the same compound, the IC50 [43] was 3.5 µM and the “Selectivity Index” value [44] was 0.438.
